bIAP inhibitor: bovine intestinal alkaline phosphatase inhibitors, primary screen, selectivity assay for TNAP inhibitor project, biochemical, bovine IAP, CDP-star luminescence; alkaline phosphatase, intestinal [Bos taurus]; purified bovine IAP, 30 min; inhibition, % at 20 µM; 190,000 tested, under 10 active; AID 1019, 2008;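 active means over 50% inhibition of intestinal alkaline phosphatase at 20 µM in the single-dose screen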
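test system = bovine IAP enzyme | medium = DEA buffer 100 mM, pH 9.8, with MgCl2 1.0 mM, ZnCl2 0.02 mM | detection = luminescence | dosing = single compound dose of 20 µM, 2% DMSO final | incubation = 30 min reaction at room temperature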
mIAP inh: inhibitors of mouse IAP, primary screen, biochemical, luminescence, uHTS; intestinal alkaline phosphatase [Mus musculus]; purified mouse IAP, CDP-Star luminescence, 30 min; inhibition, % at 10 µM; 330,000 tested, 0.2% active; AID 2806, 2010;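 active means inhibition of at least 40% at 10 µM in the primary screen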;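 further: plate controls were DMSO with enzyme for no effect and no enzyme wells for full effect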
bIAP activator: bovine intestinal alkaline phosphatase activators, primary screen, biochemical, bovine IAP, CDP-star luminescence. purified bovine IAP, 30 min; stronger effect = higher value; fold of DMSO-control signal, blank-subtracted. activation factor at 20 µM. 200,000 tested, 0.17% active. AID 1016, 2008;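 active means activation factor of 2 or more at 20 µM, a signal rise over negative controls twice the positive control's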
hIAP inh: human IAP inhibitors, primary screen, biochemical, luminescence, uHTS | purified IAP, CDP-Star luminescence, 30 min | 330,000 tested, 0.12% active | Intestinal-type alkaline phosphatase (Homo sapiens), P09923 | inhibition, % at 10 µM | AID 2544, 2010;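 active means inhibition reaching a set limit with compound at 10 µM in the primary screen, cut at about 35% in these data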;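 further: plate controls were DMSO wells with enzyme for no effect and no-enzyme buffer wells for full effect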
Target sequence (P09923 whole entry, looked up): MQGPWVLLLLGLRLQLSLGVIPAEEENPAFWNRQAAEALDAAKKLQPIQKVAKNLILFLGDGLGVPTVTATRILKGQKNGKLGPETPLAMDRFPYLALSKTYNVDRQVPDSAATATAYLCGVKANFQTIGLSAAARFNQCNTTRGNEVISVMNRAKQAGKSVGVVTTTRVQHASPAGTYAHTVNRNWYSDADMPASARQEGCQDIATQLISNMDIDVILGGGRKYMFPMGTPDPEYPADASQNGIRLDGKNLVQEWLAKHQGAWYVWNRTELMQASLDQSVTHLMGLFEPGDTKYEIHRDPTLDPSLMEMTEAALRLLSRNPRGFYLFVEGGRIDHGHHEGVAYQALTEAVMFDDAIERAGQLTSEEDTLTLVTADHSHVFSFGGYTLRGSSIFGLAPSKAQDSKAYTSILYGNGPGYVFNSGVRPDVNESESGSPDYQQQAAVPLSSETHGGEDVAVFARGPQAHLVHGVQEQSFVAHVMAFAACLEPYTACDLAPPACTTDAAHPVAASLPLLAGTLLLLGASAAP
hIAP activ: human IAP activators, primary screen, biochemical, luminescence, uHTS | activation factor at 10 µM | purified human IAP, CDP-Star luminescence, 30 min; stronger effect = higher value; 1 = vehicle-only enzyme, 0 = enzyme-free background | AID 2524, 2010 | 330,000 tested, 0.16% active | Intestinal-type alkaline phosphatase (Homo sapiens), P09923;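 active means activation factor of the enzyme at least 2-fold when tested at 20 µM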
mIAP activ: activators of mouse IAP, primary screen, biochemical, luminescence, uHTS; intestinal alkaline phosphatase [Mus musculus]; muIAP, CDP-Star luminescence, 30 min; stronger effect = higher value; 1 = vehicle-only enzyme signal, 0 = enzyme-free wells; activation factor at 10 µM; 330,000 tested, 0.24% active; AID 2805, 2010;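 active means activation factor of at least 2 at 20 µM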
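also added = chemiluminescent substrate CDP-Star | test system = mouse IAP enzyme | signal = chemiluminescence readout | compound = DMSO-dissolved test compounds | incubation = 30 min at room temperature | benchmarks = DMSO wells, no-enzyme wells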
Active calls of the source: *. Sampled rows, rich in hits. Any-hit rate of the full collection: about 0.77%.

How did Cc1ccc(C(=O)N2CCN(S(=O)(=O)c3ccc(C(C)C)cc3)CC2)s1 do in these assays?
mIAP inh: 6; hIAP inh: 0; hIAP activ: 0.99; mIAP activ: 0.94

How did O=C(O)c1ccc(N2C(=O)/C(=C/C=C/c3ccccc3)SC2=S)cc1 do in these assays?
bIAP inhibitor: 10; mIAP inh: 8; bIAP activator: 0.9; hIAP inh: 2; hIAP activ: 0.98; mIAP activ: 0.92

What do the screens show for `Cc1ccc(SCCNC(=S)Nc2cc(C)cc(C)c2)cc1`?
bIAP inhibitor: 40; mIAP inh: -232; bIAP activator: 0.6; hIAP inh: 11; hIAP activ: 0.89; mIAP activ: 3.3*

What do the screens show for `Cc1ccc(Cl)cc1NC(=S)NCCCSC1CCCCC1`?
mIAP inh: -211; bIAP activator: 0.4; hIAP inh: -4; hIAP activ: 1; mIAP activ: 3.1*

Results for CCCCC(=O)c1ccc(O)cc1 ?
bIAP inhibitor: 12; mIAP inh: 6; bIAP activator: 0.9; hIAP inh: 4; hIAP activ: 0.96; mIAP activ: 0.94

Results for CCc1ccc(NC(=S)NC2CC3CCCC(C2)N3Cc2cccs2)cc1 (centres undefined) ?
bIAP inhibitor: -56; mIAP inh: -470; bIAP activator: 1.6; hIAP inh: -50; hIAP activ: 1.5; mIAP activ: 5.7*

How did Cc1cccc(C(=O)NCC(=O)N2CCN(c3ccccn3)CC2)c1 do in these assays?
mIAP inh: 13; hIAP inh: 2; hIAP activ: 0.98; mIAP activ: 0.87

What do the screens show for `Clc1ccc(-c2nnc(N3CCOCC3)o2)cc1`?
mIAP inh: -21; hIAP inh: -17; hIAP activ: 1.2; mIAP activ: 1.2

How did O=C(Nc1cccc(C(F)(F)F)c1)Nc1ccc(N2CCCC2)c(S(=O)(=O)Nc2ccccc2Cl)c1 do in these assays?
bIAP inhibitor: 30; mIAP inh: -110; bIAP activator: 0.7; hIAP inh: -12; hIAP activ: 1.1; mIAP activ: 2.1*

What do the screens show for `CCOc1ccc2nc(NC(=O)Cn3c(C)csc3=O)sc2c1`?
mIAP inh: 4; hIAP inh: 4; hIAP activ: 0.96; mIAP activ: 0.96

What do the screens show for `Cc1nc2cc(NC(=O)Nc3ccc(Br)cc3)ccc2o1`?
bIAP inhibitor: -13; mIAP inh: -104; bIAP activator: 1.1; hIAP inh: -12; hIAP activ: 1.1; mIAP activ: 2*

How did CCOC(=O)C1CCCN(C(=O)c2ccc(-c3ccc([N+](=O)[O-])cc3)o2)C1 (centres undefined) do in these assays?
mIAP inh: 0; hIAP inh: -22; hIAP activ: 1.2; mIAP activ: 0.99

Results for O=C1c2ccccc2C(=O)N1c1ccc(Cl)cn1 ?
bIAP inhibitor: 2; mIAP inh: -1; bIAP activator: 1; hIAP inh: 3; hIAP activ: 0.97; mIAP activ: 1

Results for CC(C)[C@H](NC(=O)CCCn1nnc2ccccc2c1=O)C(=O)O ?
mIAP inh: 1; hIAP inh: 3; hIAP activ: 0.97; mIAP activ: 0.99

Results for CC(=O)Nc1ccc(NC(=O)Nc2ccc3c(c2)N(C)C(=O)CS3)cc1 ?
bIAP inhibitor: -2; mIAP inh: -36; bIAP activator: 1; hIAP inh: 6; hIAP activ: 0.94; mIAP activ: 1.4

What do the screens show for `CCOc1ccc(S(=O)(=O)n2nc(C)cc2C)cc1`?
mIAP inh: 8; hIAP inh: 16; hIAP activ: 0.84; mIAP activ: 0.92

Results for COc1ccc(C(=O)NNC(=S)NC(=O)C(C)(C)C)cc1 ?
bIAP inhibitor: -71; mIAP inh: -6; bIAP activator: 1.7; hIAP inh: -109; hIAP activ: 2.1*; mIAP activ: 1.1

Results for COc1ccc(C(=O)Nc2cccc(C)c2)cc1S(=O)(=O)N1CCOCC1 ?
bIAP inhibitor: -6; mIAP inh: 2; bIAP activator: 1.1; hIAP inh: 13; hIAP activ: 0.87; mIAP activ: 0.98

What do the screens show for `O=C(Nc1ccc(Cl)c(C(F)(F)F)c1)NC1CC2CCCC(C1)N2C1CC1` (centres undefined)?
mIAP inh: -337; hIAP inh: 8; hIAP activ: 0.92; mIAP activ: 4.4*

Results for CCN(CC)S(=O)(=O)c1ccc(C(=O)NCC2CCCCC2)cc1 ?
mIAP inh: 7; hIAP inh: 13; hIAP activ: 0.87; mIAP activ: 0.93

How did OCCNc1ncnc2c1nnn2Cc1ccccc1 do in these assays?
mIAP inh: -9; hIAP inh: 10; hIAP activ: 0.91; mIAP activ: 1.1

Results for COc1cccc(C2c3[nH]c4ccccc4c3CCN2Cc2ncc[nH]2)c1 (centres undefined) ?
bIAP inhibitor: -30; mIAP inh: -3; bIAP activator: 1.3; hIAP inh: -4; hIAP activ: 1; mIAP activ: 1

Results for O=C(Nc1cccc2ccccc12)c1cn(-c2ccccc2)nc1-c1cccs1 ?
bIAP inhibitor: -12; mIAP inh: -118; bIAP activator: 1.1; hIAP inh: -2; hIAP activ: 1; mIAP activ: 2.2*

What do the screens show for `OCc1nc2ccccc2n1C/C=C/c1ccccc1`?
bIAP inhibitor: -125; mIAP inh: -2; bIAP activator: 2.2*; hIAP inh: -14; hIAP activ: 1.1; mIAP activ: 1

How did Cc1c(NC(=O)COC(=O)/C=C/c2cccc(Br)c2)c(=O)n(-c2ccccc2)n1C do in these assays?
mIAP inh: -16; hIAP inh: -6; hIAP activ: 1.1; mIAP activ: 1.2

How did Fc1ccc(-c2n[nH]c(=S)n2/N=C/c2c[nH]c3ccccc23)cc1 do in these assays?
bIAP inhibitor: -113; mIAP inh: -16; bIAP activator: 2.1*; hIAP inh: -28; hIAP activ: 1.3; mIAP activ: 1.2

Results for COc1ccc(O)c(/C=N/n2c(-c3ccco3)csc2=Nc2cccnc2)c1 ?
bIAP inhibitor: 10; mIAP inh: 13; bIAP activator: 0.9; hIAP inh: 7; hIAP activ: 0.93; mIAP activ: 0.87

How did CCCCc1c(O)nc(SCC(=O)NC(C)(C)C)n(-c2ccccc2C)c1=O do in these assays?
bIAP inhibitor: 3; mIAP inh: 42*; bIAP activator: 1; hIAP inh: -6; hIAP activ: 1.1; mIAP activ: 0.58

Bioassay records from PubChem.
